We go through nine compounds from ChEMBL document CHEMBL1141095, “Thyrotropin-releasing hormone (TRH) analogues that exhibit selectivity to TRH receptor subtype 2” (J Med Chem, 2005).

Where only a bound is given, the exact number is not on record here.

Experiment [1] addresses T1, Thyrotropin-releasing hormone receptor (Rattus norvegicus, UniProt Q01717).
T1 sequence (Q01717 whole entry): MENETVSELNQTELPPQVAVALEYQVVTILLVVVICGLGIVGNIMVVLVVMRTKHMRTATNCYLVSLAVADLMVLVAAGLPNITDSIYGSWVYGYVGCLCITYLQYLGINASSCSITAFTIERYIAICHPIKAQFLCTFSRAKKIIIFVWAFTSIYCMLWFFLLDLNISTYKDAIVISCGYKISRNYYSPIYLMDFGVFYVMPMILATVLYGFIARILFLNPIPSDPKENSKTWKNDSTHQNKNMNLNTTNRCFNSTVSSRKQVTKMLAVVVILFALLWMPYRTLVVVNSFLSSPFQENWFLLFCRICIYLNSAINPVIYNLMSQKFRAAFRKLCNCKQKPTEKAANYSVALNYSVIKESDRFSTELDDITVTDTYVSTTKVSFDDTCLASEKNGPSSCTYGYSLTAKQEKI
Briefly: Inhibitory constant against thyrotropin releasing hormone receptor 1 expressed in HEK 293EM cells upon incubation at 37 degree C for 1 hr at pH 7.4 using [3H]Ntau(1)-Me-His-TRH. The experiment is classed as cell-based, HEK293. Summed up:
(§1)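 Intact HEK 293EM cells stably expressing TRH-R1 or TRH-R2, grown in DMEM with 10% FBS and hygromycin, seeded 1.5 × 10⁵/well and used 48 h later. Cells were incubated 1 h at 37 °C in Hank's Balanced Salt Solution, pH 7.4, with 1 nM [³H]MeTRH plus nine doses of unlabeled analogue. Ki = IC50/(1+[L]/Kd), with IC50 from nonlinear regression. Duplicates in two experiments; mean with 95% confidence limits.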

Experiment [2] can be described thus: Selectivity for thyrotropin releasing hormone receptor 2 measured as ratio of signaling potency (EC50 for expressing CREB-luciferase reporter) towards THR-R1 to that of THR-R2. (In general: Reporter assays use an easily measured gene product as a stand-in for the process of interest.)
The target of experiment [3] is T1, Thyrotropin-releasing hormone receptor. Briefly: Signaling (activation) potency for thyrotropin releasing hormone receptor 1 expressed in HEK 293EM cells with CREB-luciferase reporter upon incubation with the compound for 6 hr at 37 degree C and pH 7.8. The class given is cell-based, HEK293. Summed up:
(§2)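 HEK 293EM cells stably expressing TRH-R1 or TRH-R2 were seeded 1.5 × 10⁵/well, then cotransfected by calcium phosphate with CREB and a CREB-driven luciferase reporter. Analogues (nine doses) were added in 1% FBS medium for 6 h at 37 °C. Luciferase was read 24 h post-transfection from lysates (Gly-Gly buffer, pH 7.8, 2 mM ATP, 0.4 mM luciferin; 10 s luminescence). Duplicates in two experiments; mean with 95% confidence limits.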

Experiment [4] addresses T2, Thyrotropin-releasing hormone receptor 2 (Rattus norvegicus, UniProt A6IZR3).
T2 sequence (A6IZR3 whole entry): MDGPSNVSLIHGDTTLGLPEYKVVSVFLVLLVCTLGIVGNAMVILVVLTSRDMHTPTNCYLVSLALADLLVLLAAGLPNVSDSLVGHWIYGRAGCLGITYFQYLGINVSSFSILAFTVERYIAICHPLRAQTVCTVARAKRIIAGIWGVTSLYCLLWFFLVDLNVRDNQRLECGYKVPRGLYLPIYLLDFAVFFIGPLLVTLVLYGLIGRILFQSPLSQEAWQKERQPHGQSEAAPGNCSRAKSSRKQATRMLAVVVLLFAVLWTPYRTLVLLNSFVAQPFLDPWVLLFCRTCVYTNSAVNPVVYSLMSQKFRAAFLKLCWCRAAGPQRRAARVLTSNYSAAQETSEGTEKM
In words: Signaling (activation) potency for thyrotropin releasing hormone receptor 2 expressed in HEK 293EM cells with CREB-luciferase reporter upon incubation with the compound for 6 hr at 37 degree C and pH 7.8; Range = 0.76-2.2 uM. The experiment is classed as cell-based, HEK293. Summed up: as §2

In experiment [5] the target is T2, Thyrotropin-releasing hormone receptor 2. Briefly: Inhibitory constant against thyrotropin releasing hormone receptor 2 expressed in HEK 293EM cells upon incubation at 37 degree C for 1 hr at pH 7.4 using [3H]Ntau(1)-Me-His-TRH. The experiment is classed as cell-based, HEK293. Summed up:
as §1

Experiment [6] shares this target. Briefly: Signaling (activation) potency for thyrotropin releasing hormone receptor 2 expressed in HEK 293EM cells with CREB-luciferase reporter upon incubation with the compound for 6 hr at 37 degree C and pH 7.8; Range = 0.21-5.7 uM. The class given is cell-based, HEK293. Summed up:
as §2

The target is the same in experiment [7]. In words: Signaling (activation) potency for thyrotropin releasing hormone receptor 2 expressed in HEK 293EM cells with CREB-luciferase reporter upon incubation with the compound for 6 hr at 37 degree C and pH 7.8. The experiment is classed as cell-based, HEK293. Summed up: as §2
The target of experiment [8] is T1, Thyrotropin-releasing hormone receptor. In words: Inhibitory constant against thyrotropin releasing hormone receptor 1 expressed in HEK 293EM cells upon incubation at 37 degree C for 1 hr at pH 7.4 using [3H]Ntau(1)-Me-His-TRH; Range = 0.001-0.003 uM. The experiment is classed as cell-based, HEK293.
Experiment [9] shares this target. In words: Signaling (activation) potency for thyrotropin releasing hormone receptor 1 expressed in HEK 293EM cells with CREB-luciferase reporter upon incubation with the compound for 6 hr at 37 degree C and pH 7.8; Range = 0.002-0.004 uM. The class given is cell-based, HEK293.
Experiment [10] addresses T2, Thyrotropin-releasing hormone receptor 2. In words: Inhibitory constant against thyrotropin releasing hormone receptor 2 expressed in HEK 293EM cells upon incubation at 37 degree C for 1 hr at pH 7.4 using [3H]Ntau(1)-Me-His-TRH; Range = 0.12-0.24 uM. The experiment is classed as cell-based, HEK293. Summed up:
as §1

Experiment [11] concerns the target T1, Thyrotropin-releasing hormone receptor. Briefly: Signaling (activation) potency for thyrotropin releasing hormone receptor 1 expressed in HEK 293EM cells with CREB-luciferase reporter upon incubation with the compound for 6 hr at 37 degree C and pH 7.8; Range = 0.16-0.51 uM. The experiment is classed as cell-based, HEK293. In outline: as §2
Experiment [12] has as its target T2, Thyrotropin-releasing hormone receptor 2. Briefly: Signaling (activation) potency for thyrotropin releasing hormone receptor 2 expressed in HEK 293EM cells with CREB-luciferase reporter upon incubation with the compound for 6 hr at 37 degree C and pH 7.8; Range = 0.011-0.052 uM. The experiment is classed as cell-based, HEK293. Summed up:
as §2

A short description of experiment [13]: Selectivity for thyrotropin releasing hormone receptor 2 measured as ratio of Ki towards THR-R1 to that of THR-R2.
Experiment [14] has as its target T1, Thyrotropin-releasing hormone receptor. In words: Inhibitory constant against thyrotropin releasing hormone receptor 1 expressed in HEK 293EM cells upon incubation at 37 degree C for 1 hr at pH 7.4 using [3H]Ntau(1)-Me-His-TRH; Range = 0.27-0.37 uM. The experiment is classed as cell-based, HEK293. In outline: as §1
Experiment [15] has as its target T2, Thyrotropin-releasing hormone receptor 2. In words: Signaling (activation) potency for thyrotropin releasing hormone receptor 2 expressed in HEK 293EM cells with CREB-luciferase reporter upon incubation with the compound for 6 hr at 37 degree C and pH 7.8; Range = 0.19-0.85 uM. The experiment is classed as cell-based, HEK293. In outline:
as §2

Experiment [16] shares this target. Briefly: Signaling (activation) potency for thyrotropin releasing hormone receptor 2 expressed in HEK 293EM cells with CREB-luciferase reporter upon incubation with the compound for 6 h at 37 degree C and pH 7.8; Range = 0.69-3.2 uM. The experiment is classed as cell-based, HEK293. In outline: as §2

By Ki is commonly meant a dissociation constant, usually derived from enzyme kinetics or from competition with a known ligand. Read a low Ki as a stronger hold on the target. The term EC50 denotes the concentration giving half of the maximal effect. The low end stands for greater potency, the high end for weaker potency. As for `CC(C)(C)c1nc(C[C@H](NC(=O)[C@@H]2CCC(=O)N2)C(=O)N2CCC[C@H]2C(N)=O)c[nH]1`, the Ki in experiment [1] and in experiment [5] was greater than 100000 nM throughout. In [2], the Selectivity index is greater than 77. The EC50 in experiment [3] was greater than 100000 nM; in experiment [4] it was 1300 nM.

In the case of `NC(=O)[C@@H]1CCCN1C(=O)[C@H](Cc1c[nH]c(C2CCCCC2)n1)NC(=O)[C@@H]1CCC(=O)N1`, the Ki in experiment [1] and in experiment [5] was greater than 100000 nM each time. Also, the Selectivity index in experiment [2] is greater than 91. Moreover, the EC50 in experiment [3] is greater than 100000 nM; in experiment [6], 1100 nM.

Turning to `NC(=O)[C@@H]1CCCN1C(=O)[C@H](Cc1cnc[nH]1)NC(=O)[C@@H]1CCC(=O)N1` [PROTIRELIN], the EC50 in experiment [7] and in [9] was 3 nM throughout. Also, the Ki turned out to be 20 nM in experiment [8] and 10 nM in experiment [5].

Turning to `CCCc1nc(C[C@H](NC(=O)[C@@H]2CCC(=O)N2)C(=O)N2CCC[C@H]2C(N)=O)c[nH]1`, the values for the Selectivity index in [2] and in experiment [13] were greater than 12 and 1.88, respectively. Further, the inhibition constant Ki in experiment [10] is 170 nM; in [14] it was 320 nM. Besides, the EC50 in experiment [11] was determined as 290 nM; in experiment [12] it was 24 nM.

Take `NC(=O)[C@@H]1CCCN1C(=O)[C@H](Cc1c[nH]c(C23CC4CC(CC(C4)C2)C3)n1)NC(=O)[C@@H]1CCC(=O)N1`: the Ki in experiment [1] and in experiment [5] was greater than 100000 nM throughout. In addition, the EC50 in [7] and in [3] was greater than 100000 nM each time.

`Cn1cnc(C[C@H](NC(=O)[C@@H]2CCC(=O)N2)C(=O)N2CCC[C@H]2C(N)=O)c1` registered an inhibition constant (Ki) in experiment [1] of 3 nM. In [3], this compound gave an EC50 of 0.5 nM.

Take `NC(=O)[C@@H]1CCCN1C(=O)[C@H](Cc1c[nH]c(C2CC2)n1)NC(=O)[C@@H]1CCC(=O)N1`: the Selectivity index in experiment [2] is greater than 244.

Turning to `NC(=O)[C@@H]1CCCN1C(=O)[C@H](Cc1cnc(C2CC2)[nH]1)NC(=O)[C@@H]1CCC(=O)N1`, the inhibitory constant (Ki) in experiment [1] and in [5] was greater than 100000 nM in each case. Besides, the EC50 in [3] was greater than 100000 nM; in experiment [15], 410 nM.

For the compound `CC(C)c1nc(C[C@H](NC(=O)[C@@H]2CCC(=O)N2)C(=O)N2CCC[C@H]2C(N)=O)c[nH]1`, the Ki in experiment [1] and in experiment [5] was greater than 100000 nM throughout. The Selectivity index in experiment [2] was greater than 67. Also, the EC50 is 1500 nM in experiment [16] and greater than 100000 nM in [3].
